# Results collected from several papers.
# Compare with care: the assays were run in different laboratories.
# Target: High affinity nerve growth factor receptor (NTRK1, Homo sapiens, UniProt P04629)
Structure (SMILES),test,conditions,measurement,value
Cn1cncc1[C@](O)(COc1ccc(C#N)cc1-c1ccc(OC(F)(F)F)cc1)c1ccc(C#N)cc1,"cell-free assay, competition with immobilised ligand",1 µM,remaining binding,91%
CC(C)(C)c1cc(C=C(C#N)C#N)cc(Br)c1O,"enzyme activity, inhibitor",0.5 µM,remaining activity,100%
COc1ncccc1-c1cnn2ccc(N3CCN(C(=O)OC(C)C)CC3)nc12,"binding, competition with immobilised ligand",1 µM,remaining binding,61%
COc1cc(Nc2ncc(F)c(Nc3ccc4c(n3)NC(=O)C(C)(C)O4)n2)cc(OC)c1OC,binding,10 µM,inhibition,100%
C#Cc1n[nH]c2c(-c3cn([C@@H](C)c4ccccc4)c(=O)[nH]c3=O)cc(F)cc12,"enzyme activity, inhibitor",0.1 µM,inhibition,5%
Cc1nn(C)cc1-c1nc2c(N3CCN(Cc4ccc(Cl)cc4)CC3)c(Cl)cnc2[nH]1,"binding, competition with immobilised ligand",1 µM,remaining binding,80%
C#Cc1n[nH]c2c(-c3cn([C@@H](C)c4ccccn4)c(=O)[nH]c3=O)cc(F)cc12,"enzyme activity, inhibitor",0.1 µM,inhibition,11.2%
Cn1cc(-c2cc(F)cc(N3CCn4c(cc5c4CCCC5)C3=O)c2CO)cc(Nc2ccc(N3CCN(C4COC4)CC3)cn2)c1=O,"enzyme activity, inhibitor",0.1 µM,inhibition,15%
Nc1ncc(-c2nc(N3CCOCC3)nc(N3CCOCC3)n2)c(C(F)F)n1,"cell-free assay, competition with immobilised ligand",10 µM,remaining binding,78%
O=c1[nH]c2ccccc2n1C1CCN(Cc2ccc(-c3[nH]c4cc5ncnc5cc4nc3-c3ccccc3)cc2)CC1,cell-free assay,0.5 µM,remaining signal,99.4%
Cn1cc(-c2cccc(N3CCc4c(sc5c4CC(C)(C)C5)C3=O)c2CO)cc(Nc2ccncn2)c1=O,"enzyme activity, inhibitor",1 µM,inhibition,11%
